Experimental findings from ChEMBL document CHEMBL2440084, “Design and bio-evaluation of indole derivatives as potent Kv1.5 inhibitors” (Bioorg Med Chem, 2013) are described below.

Structures are written as SMILES.

For orientation: inhibition means the relative decrease from the control value, in per cent. The term IC50 denotes the midpoint of a concentration-inhibition curve. The low end stands for inhibition by little substance, the high end for a need for much substance.

Data set [1] addresses T1, Potassium voltage-gated channel subfamily A member 5 (Homo sapiens, UniProt P22460). Kind of data set: Inhibition of human Kv1.5 channel expressed in HEK293 cells at 10 uM by whole cell patch clamp technique. In kind it is cell-based.
For data set [2], the target named is T1, Potassium voltage-gated channel subfamily A member 5. Kind of data set: Inhibition of human Kv1.5 channel expressed in HEK293 cells by whole cell patch clamp technique. In kind it is cell-based. In outline: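 HEK 293 cells stably expressing hKv1.5 were grown at 37 °C with 10% FBS and 0.2 mg/mL geneticin, trypsinized and used the same day. Whole-cell I_Kur was evoked by 500-ms steps to +60 mV from -80 mV at 0.1 Hz, at 25 °C. Compound was applied ≥5 min after current stabilized. IC50 came from cell-by-cell Hill fits, ≥3 cells per concentration, mean ± SD, n = 3.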
(In patch-clamp work, channel activity is measured electrically.)

Data set [3] concerns the target Voltage-gated inwardly rectifying potassium channel KCNH2 (Homo sapiens, UniProt Q12809). In words: Inhibition of human ERG channel expressed in CHO cells by whole cell patch clamp technique. Format: cell-based.
The species named for data set [4] is Homo sapiens. Kind of data set: Selectivity ratio of IC50 for human ERG channel to IC50 for human Kv1.5 channel.
The species entered for data set [5] is Rattus norvegicus. In words: Prolongation of atrial effective refractory period in left atrium of Sprague-Dawley rat heart after 10 mins. Format: functional, tissue-based. As to conditions: Cardiac atrium. In outline:
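Male SD rats (230 ± 30 g) were anesthetized with i.p. chloral hydrate. Left atrium and right ventricle were isolated into Krebs-Henseleit solution at pH 7.4, gassed with 95% O2/5% CO2. Compound was added cumulatively at 0.1, 1.0, 10 and 50 μmol/L, with 10 min equilibration each. ERP was recorded before and after compound. Values are mean ± SEM, n = 3, compared by Student's t test.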

Data set [6] can be described thus: Inhibition of sodium channel in guinea pig ventricular myocytes by whole cell patch clamp technique. As to conditions: Cavia porcellus, Ventricular myocyte. In kind it is cell-based. In outline: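 Whole-cell I_Na was recorded in enzymatically isolated ventricular myocytes, using only quiescent, rod-shaped, striated cells, at 25 °C. Holding potential was -90 mV, with 30-ms pulses from -80 to +40 mV in 10-mV increments at 0.5 Hz. Compound was applied ≥5 min after current stabilized. IC50 came from cell-by-cell Hill fits, ≥3 cells per concentration, mean ± SD.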

The nature of data set [7]: Effect on ventricular effective refractory period in right ventricle of Sprague-Dawley rat heart at 0.1 to 50 umol/L after 10 mins.
In data set [8] the test system is HEK293. In words: Selectivity ratio of IC50 for sodium channel in guinea pig ventricular myocytes to IC50 for human Kv1.5 channel expressed in HEK293 cells. In kind it is cell-based.

T1 sequence (P22460 whole entry): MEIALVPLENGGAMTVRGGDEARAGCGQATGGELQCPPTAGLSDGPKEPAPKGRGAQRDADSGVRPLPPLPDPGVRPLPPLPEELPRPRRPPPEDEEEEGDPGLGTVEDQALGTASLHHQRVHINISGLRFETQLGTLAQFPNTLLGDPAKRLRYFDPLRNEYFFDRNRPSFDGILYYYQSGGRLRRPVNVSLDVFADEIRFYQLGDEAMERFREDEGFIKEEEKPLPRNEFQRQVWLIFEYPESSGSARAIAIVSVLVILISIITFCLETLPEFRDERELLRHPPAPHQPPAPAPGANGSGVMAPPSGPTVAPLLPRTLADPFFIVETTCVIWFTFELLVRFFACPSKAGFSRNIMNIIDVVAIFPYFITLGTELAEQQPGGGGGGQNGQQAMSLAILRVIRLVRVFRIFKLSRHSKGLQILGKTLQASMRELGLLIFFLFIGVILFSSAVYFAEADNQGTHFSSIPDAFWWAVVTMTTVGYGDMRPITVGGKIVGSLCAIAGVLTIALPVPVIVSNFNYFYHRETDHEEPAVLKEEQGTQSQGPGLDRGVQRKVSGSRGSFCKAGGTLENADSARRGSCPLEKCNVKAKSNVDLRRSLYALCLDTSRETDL
Sequence of Voltage-gated inwardly rectifying potassium channel KCNH2 (Q12809 whole entry): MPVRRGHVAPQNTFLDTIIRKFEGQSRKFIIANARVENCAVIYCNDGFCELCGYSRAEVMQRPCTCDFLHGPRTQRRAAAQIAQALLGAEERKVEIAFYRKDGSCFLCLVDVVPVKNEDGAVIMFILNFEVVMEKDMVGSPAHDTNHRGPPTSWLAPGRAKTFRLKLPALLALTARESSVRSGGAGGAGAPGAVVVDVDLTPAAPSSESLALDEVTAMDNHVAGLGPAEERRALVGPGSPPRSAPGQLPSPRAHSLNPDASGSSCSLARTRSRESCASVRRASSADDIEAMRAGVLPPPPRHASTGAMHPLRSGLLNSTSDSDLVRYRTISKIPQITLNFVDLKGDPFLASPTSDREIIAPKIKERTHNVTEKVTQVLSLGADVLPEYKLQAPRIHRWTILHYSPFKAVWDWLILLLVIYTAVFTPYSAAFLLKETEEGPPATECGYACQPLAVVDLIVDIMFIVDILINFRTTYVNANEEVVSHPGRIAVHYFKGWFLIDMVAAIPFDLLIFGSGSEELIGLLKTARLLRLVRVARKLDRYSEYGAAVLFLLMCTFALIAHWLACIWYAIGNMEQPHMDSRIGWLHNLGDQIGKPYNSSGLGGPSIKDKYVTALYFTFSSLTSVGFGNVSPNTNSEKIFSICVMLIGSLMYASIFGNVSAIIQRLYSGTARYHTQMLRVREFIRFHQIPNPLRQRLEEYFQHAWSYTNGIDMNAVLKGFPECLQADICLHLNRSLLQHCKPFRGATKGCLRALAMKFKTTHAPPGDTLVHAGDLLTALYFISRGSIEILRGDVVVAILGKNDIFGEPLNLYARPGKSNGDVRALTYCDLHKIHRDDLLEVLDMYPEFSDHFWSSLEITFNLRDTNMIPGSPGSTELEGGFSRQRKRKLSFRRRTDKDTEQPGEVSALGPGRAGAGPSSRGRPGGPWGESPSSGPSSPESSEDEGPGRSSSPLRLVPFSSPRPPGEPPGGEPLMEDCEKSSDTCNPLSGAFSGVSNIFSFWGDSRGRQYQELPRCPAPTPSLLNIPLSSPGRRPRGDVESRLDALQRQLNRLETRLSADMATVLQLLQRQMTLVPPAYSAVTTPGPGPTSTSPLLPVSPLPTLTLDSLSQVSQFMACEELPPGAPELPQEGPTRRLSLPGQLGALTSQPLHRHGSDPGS

For `CCCCOc1ccc(S(=O)(=O)NC(Cc2c[nH]c3ccccc23)C(=O)OC)cc1` (stereo not drawn), the inhibition in data set [1] was 52%; in data set [2] it was “Dose-dependent effect”. Moreover, the IC50 in data set [2] stood at 8.37 µM.

For the compound `Cc1ccc(S(=O)(=O)N/N=C/c2cn(CC(=O)Nc3cc(C)ccc3C)c3ccccc23)cc1`, in data set [2], inhibition was half-maximal at 1.77 µM (IC50) and the inhibition entry was “Dose-dependent effect”.

As for `Cc1ccc(S(=O)(=O)N/N=C/c2cn(CC(=O)Nc3ccc(OC(F)(F)F)cc3)c3ccccc23)cc1`, in data set [2], the IC50 was found to be 1.52 µM and the inhibition entry is “Dose-dependent effect”.

As for `COC(=O)C(Cc1c[nH]c2ccccc12)NS(=O)(=O)c1ccc(OC2CCCC2)cc1` (stereo not drawn), in data set [2], 2.38 µM corresponded to half-maximal inhibition (IC50) and the inhibition entry is “Dose-dependent effect”.

Consider `COC(=O)C(Cc1c[nH]c2ccccc12)NS(=O)(=O)c1ccc(Br)cc1` (stereo not drawn), for which, in data set [2], the IC50 was determined as 2.25 µM and the inhibition entry is “Dose-dependent effect”.

In the case of `COc1ccc(NC(=O)Cn2cc(CCNS(=O)(=O)c3ccc(C)cc3)c3ccccc32)cc1`, in data set [2], inhibition was half-maximal at 38.7 µM (IC50) and the inhibition result is “Dose-dependent effect”.

`COC(=O)C(Cc1c[nH]c2ccccc12)NS(=O)(=O)c1ccc(F)cc1` (stereo not drawn): in data set [2], half-maximal inhibition (IC50) required 6.45 µM and the inhibition entry is “Dose-dependent effect”.

As for `COc1ccc(NC(=O)Cn2cc(CCNS(=O)(=O)c3ccc(OC)cc3)c3ccccc32)cc1`, the IC50 in data set [3] came to 10.2 µM. Further, in data set [2], the IC50 turned out to be 1.72 µM and the inhibition result is “Dose-dependent effect”. In data set [4], the Ratio IC50 was determined as 5.95.

Take `CCCCOc1ccc(S(=O)(=O)NCCc2cn(CC(=O)Nc3ccc(OC)cc3)c3ccccc23)cc1`: in data set [2], 6.21 µM corresponded to half-maximal inhibition (IC50) and the inhibition result is “Dose-dependent effect”.

Consider `COc1ccc2c(c1)c(/C=N/NS(=O)(=O)c1ccc(C)cc1)cn2CC(=O)Nc1ccc(F)cc1F`, for which, in data set [2], the midpoint of inhibition, the IC50, lay at 2.18 µM and the inhibition result was “Dose-dependent effect”.

On to `Cc1ccc(S(=O)(=O)N/N=C/c2cn(CC(=O)Nc3ccc(F)cc3F)c3ccccc23)cc1`, for which the Activity entry is “Dose-dependent effect” in data set [5] and “Non-toxic” in data set [7]. For the same compound, the IC50 in data set [6] came to 115 µM; in data set [3], 43 µM; in data set [2], 0.25 µM. Also, the inhibition entry in data set [2] was “Dose-dependent effect”. Moreover, the Ratio IC50 in data set [8] was found to be 459; in data set [4], 172.

Regarding `Cc1ccc(S(=O)(=O)N/N=C/c2cn(CC(=O)Nc3ccc(Cl)cc3)c3ccccc23)cc1`, in data set [2], the IC50 was 1.9 µM and the inhibition result was “Dose-dependent effect”.

Regarding `Cc1ccc(S(=O)(=O)N/N=C/c2cn(CC(=O)Nc3ccccc3)c3ccccc23)cc1`, the IC50 in data set [6] worked out at 78 µM; in data set [3] it was 43.6 µM; in data set [2], 0.81 µM. Further, the inhibition entry in data set [2] is “Dose-dependent effect”. Further, the Ratio IC50 in data set [8] turned out to be 96.3; in data set [4] it was 53.9.

Consider `CCCCOc1ccc(S(=O)(=O)NCCc2c[nH]c3ccccc23)cc1`, for which the figures for the IC50 in data set [3] and in data set [2] were 3.18 µM and 9.95 µM, respectively. Further, the inhibition result in data set [2] was “Dose-dependent effect”. Moreover, the Ratio IC50 in data set [4] worked out at 0.32.

As for `Cc1ccc(S(=O)(=O)NCCc2cn(CC(=O)Nc3ccc(Cl)cc3)c3ccccc23)cc1`, in data set [2], the midpoint of inhibition, the IC50, lay at 12.9 µM and the inhibition result was “Dose-dependent effect”.

For the compound `Cc1ccc(S(=O)(=O)N/N=C/c2cn(CC(=O)Nc3ccc(C)c(C)c3)c3ccccc23)cc1`, in data set [2], the IC50 was 11.2 µM and the inhibition result is “Dose-dependent effect”.

With `COc1ccc2c(c1)c(/C=N/NS(=O)(=O)c1ccc(C)cc1)cn2CC(=O)Nc1ccc(Cl)cc1`, the results for the Activity result in data set [5] and in data set [7] were “Dose-dependent effect” and “Non-toxic”, respectively. Also, the IC50 amounted to 52.6 µM in data set [6], 418 µM in data set [3] and 0.51 µM in data set [2]. For the same compound, in data set [2], the inhibition entry was “Dose-dependent effect”. The Ratio IC50 in data set [8] is 103; in data set [4], 820.

On to `CCCCOc1ccc(S(=O)(=O)NC(Cc2ccccc2)C(=O)OC)cc1` (stereo not drawn), for which, in data set [2], the IC50 is 110 µM and the inhibition entry was “Dose-dependent effect”.

In the case of `COc1ccc(S(=O)(=O)NCCc2cn(CC(=O)Nc3ccc(Cl)cc3)c3ccccc23)cc1`, in data set [2], the IC50 was found to be 3.14 µM and the inhibition entry is “Dose-dependent effect”.

For `COC(=O)C(Cc1c[nH]c2ccccc12)NS(=O)(=O)c1ccc(C)cc1` (stereo not drawn), in data set [2], the IC50 stood at 4.72 µM and the inhibition entry was “Dose-dependent effect”.

For `Cc1ccc(S(=O)(=O)N/N=C/c2cn(CC(=O)Nc3ccc(C)cc3C)c3ccccc23)cc1`, in data set [2], the midpoint of inhibition, the IC50, lay at 24 µM and the inhibition result was “Dose-dependent effect”.

Take `COC(=O)C(Cc1c[nH]c2ccccc12)NS(=O)(=O)c1ccc(OC(C)C)cc1` (stereo not drawn): in data set [2], the IC50 came to 3.93 µM and the inhibition result was “Dose-dependent effect”.

Regarding `CCCCOc1ccc(S(=O)(=O)NCCc2cn(CC(=O)Nc3ccc(Cl)cc3)c3ccccc23)cc1`, in data set [2], the IC50 came to 185 µM and the inhibition result is “Dose-dependent effect”.

As to `COC(=O)C(Cc1c[nH]c2ccccc12)NS(=O)(=O)c1ccc(OCC(C)C)cc1` (stereo not drawn), in data set [2], the IC50 came out at 3.56 µM and the inhibition result was “Dose-dependent effect”.

For the compound `Cc1ccc(S(=O)(=O)N/N=C/c2cn(CC(=O)Nc3ccccc3Cl)c3ccccc23)cc1`, the IC50 in data set [3] is 18.7 µM. For the same compound, in data set [2], the 50% inhibitory concentration (IC50) amounted to 0.74 µM and the inhibition result is “Dose-dependent effect”. Further, the Ratio IC50 in data set [4] came to 25.2.

Take `COC(=O)C(Cc1c[nH]c2ccccc12)NS(=O)(=O)c1ccc(OC)cc1` (stereo not drawn): in data set [2], the IC50 turned out to be 5.45 µM and the inhibition entry was “Dose-dependent effect”.

With `COc1ccc2c(c1)c(/C=N/NS(=O)(=O)c1ccc(C)cc1)cn2CC(=O)Nc1ccccc1`, in data set [2], the IC50 amounted to 3.73 µM and the inhibition entry was “Dose-dependent effect”.

`COc1ccc(NC(=O)Cn2cc(/C=N/NS(=O)(=O)c3ccc(C)cc3)c3ccccc32)cc1`: in data set [2], it took 16.9 µM to reach half-maximal inhibition (IC50) and the inhibition entry was “Dose-dependent effect”.

As for `CCCCOc1ccc(S(=O)(=O)NC(Cc2c[nH]c3ccccc23)C(=O)O)cc1` (stereo not drawn), in data set [2], the IC50 amounted to 65.4 µM and the inhibition result was “Dose-dependent effect”.

In the case of `CCC(=O)Oc1ccc(NC(=O)Cn2cc(/C=N/NS(=O)(=O)c3ccc(C)cc3)c3ccccc32)cc1`, in data set [2], the IC50 was 2.14 µM and the inhibition result is “Dose-dependent effect”.
